Results taken from ChEMBL document CHEMBL1149793, “1,8-Naphthyridines VI. Synthesis and anti-inflammatory activity of 5-(alkylamino)-N,N-diethyl[1,2,4]triazolo[4,3-a][1,8]naphthyridine-6-carboxamides with a new substitution pattern on the triazole ring” (2008).

Experiments:
Format in all cases: functional
[1] = system: Rattus norvegicus; test: Antiinflammatory activity against carrageenan-induced edema in Sprague-Dawley rat at 25 mg/kg, po
In short: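 Oral gavage dosing as a homogenized suspension in 0.5% carboxymethylcellulose (1 mL/100 g); controls got vehicle; indomethacin 6 mg/kg p.o. positive control. After 60 min, 0.1 mL 1% carrageenan in saline injected into the right hind plantar surface. Paw volume read by water displacement to the lateral malleolus at injection and 2 h later; the difference is edema. % inhibition vs controls; Student's t-test.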

[2] = system: Rattus norvegicus; test: Antiinflammatory activity against carrageenan-induced edema in Sprague-Dawley rat at 200 mg/kg, po
In short: (§1)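 Rats were dosed orally by gastric intubation with a homogenized suspension in 0.5% carboxymethylcellulose (1 mL/100 g); controls received vehicle alone. After 60 min, 0.1 mL of 1% carrageenan in saline was injected into the plantar surface of the right hind paw. Paw volume was measured by water displacement at injection and 2 h later. Edema was taken as the difference, with % inhibition versus controls (mean ± SD, Student's t-test).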

[3] = system: Rattus norvegicus; test: Antiinflammatory activity against carrageenan-induced edema in Sprague-Dawley rat at 100 mg/kg, po; in short: as §1
[4] = system: Rattus norvegicus; test: Antiinflammatory activity against carrageenan-induced edema in Sprague-Dawley rat at 6 mg/kg, po; in short: as §1
[5] = system: Rattus norvegicus; test: Antiinflammatory activity against carrageenan-induced edema in Sprague-Dawley rat at 50 mg/kg, po; in short: as §1
[6] = system: Mus musculus; test: Analgesic activity against acetic acid-induced writhing in mouse at 3.12 mg/kg

Row | Structure (SMILES) | inhibition in vivo at 200 mg/kg [2] [%] | also measured
1 | CCNc1c(C(=O)N(CC)CC)c2nnc(C(C)C)n2c2ncccc12 |  | inhibition in vivo at 25 mg/kg [1]: 61%
2 | CCN(CC)C(=O)c1c(NCC(C)C)c2cccnc2n2c(CC(=O)NCC(C)C)nnc12 | 18 | 
3 | CCc1nnc2c(C(=O)N(CC)CC)c(N(CC)C(=O)c3cccnc3)c3cccnc3n12 | 51 | inhibition in vivo at 100 mg/kg [3]: 31%
4 | CCN(CC)C(=O)c1c(Cl)c2cccnc2n2c(C(=O)N(C(C)C)C(C)C)nnc12 | 30 | 
5 | CCOC(=O)C(C)c1nnc2c(C(=O)N(CC)CC)c(NCC(C)C)c3cccnc3n12 (stereo not given) | 12 | 
6 | COc1ccc2c(c1)c(CC(=O)O)c(C)n2C(=O)c1ccc(Cl)cc1 [INDOMETHACIN] |  | inhibition in vivo at 6 mg/kg [4]: 92%
7 | CCN(CC)C(=O)c1c(NCC(C)C)c2cccnc2n2c(C(=O)N(CC)CC)nnc12 | 60 | inhibition in vivo at 100 mg/kg [3]: 30%
8 | CCOC(=O)Cc1nnc2c(C(=O)N(CC)CC)c(NCC(C)C)c3cccnc3n12 | 65 | inhibition in vivo at 100 mg/kg [3]: 35%; inhibition in vivo at 50 mg/kg [5]: 21%
9 | CCN(CC)C(=O)c1c(NCC(C)C)c2cccnc2n2c(CC(=O)Nc3nccs3)nnc12 | 18 | 
10 | CCCN(CCC)C(=O)c1nnc2c(C(=O)N(CC)CC)c(NCC(C)C)c3cccnc3n12 | 35 | 
11 | CCOC(=O)c1nnc2c(C(=O)N(CC)CC)c(NCC(C)C)c3cccnc3n12 | 20 | 
12 | CCN(CC)C(=O)c1c(N2CCN(C)CC2)c2cccnc2n2c(C(C)C)nnc12 |  | Activity [6]: 85%
13 | CCNc1c(C(=O)N(CC)CC)c2nnc(CC(=O)OCC)n2c2ncccc12 | 0 | 
14 | CCN(CC)C(=O)c1c(NCC(C)C)c2cccnc2n2c(C(C)C)nnc12 |  | inhibition in vivo at 25 mg/kg [1]: 61%
15 | CCN(CC)C(=O)c1c(N(CC(C)C)C(C)=O)c2cccnc2n2c(C(C)C)nnc12 | 5 | 
16 | CCCCNc1c(C(=O)N(CC)CC)c2nnc(CC(=O)NCC(C)C)n2c2ncccc12 | 0 | 
